{
  "source": "ChEMBL document CHEMBL1240363",
  "about": "“Pharmacokinetics of ertapenem following intravenous and subcutaneous infusions in patients” (Antimicrob Agents Chemother, 2010)",
  "key": {"[1]": {"test": "Cmax in patient with bacterial infection at 1 gm[…], sc administered at 30 mins regimen for 24 hrs by LC/MS/MS analysis", "assay_type": "ADME, organism-based", "design": "route subcutaneous", "conditions": "human, in vivo", "summary_of_the_method": "(§1)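 Six infected patients received ertapenem 1 g once daily, infused over 30 min: first i.v. via a central vein, then s.c. into the anterior thigh for one day. Arterial plasma was sampled over 24 h at steady state (i.v. on days 4–7). Plasma was stabilized 1:1 at pH 6.5 and assayed by LC-MS/MS. Total concentrations were fitted with compartmental models (1/y weighting), giving Cmax, tmax, t1/2, AUC0-24, CL and Vss as mean ± SD.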"}, "[2]": {"test": "fT>MIC […] Escherichia coli-infected kinetic model", "assay_type": "functional"}, "[3]": {"test": "fT>MIC […]-infected kinetic model", "assay_type": "functional"}, "[4]": {"test": "fT>MIC methicillin-resistant Staphylococcus aureus-infected kinetic model", "assay_type": "functional"}, "[5]": {"test": "Cmax in patient with bacterial infection at 1 gm[…], iv administered at 30 mins regimen for 24 hrs by LC/MS/MS analysis", "assay_type": "ADME, organism-based", "design": "route intravenous", "conditions": "human, in vivo", "summary_of_the_method": "as §1"}, "[6]": {"test": "Volume of distribution at steady state in patient with bacterial infection at 1 gm, iv administered at 30 mins regimen for 24 hrs by LC/MS/MS analysis", "conditions": "human, in vivo, read-out: Vdss"}, "[7]": {"test": "Clearance in patient with bacterial infection at 1 gm[…], iv administered at 30 mins regimen for 24 hrs by LC/MS/MS analysis", "assay_type": "ADME, organism-based", "conditions": "human, in vivo", "summary_of_the_method": "as §1"}, "[8]": {"test": "Tmax in patient with bacterial infection at 1 gm[…], iv administered at 30 mins regimen for 24 hrs by LC/MS/MS analysis", "assay_type": "ADME, organism-based", "conditions": "human, in vivo", "summary_of_the_method": "as §1"}, "[9]": {"test": "Half life in patient with bacterial infection at […], iv administered at 30 mins regimen for 24 hrs by LC/MS/MS analysis", "assay_type": "ADME, organism-based", "conditions": "human, in vivo", "summary_of_the_method": "as §1"}, "[10]": {"test": "fT>MIC […] Klebsiella pneumoniae-infected kinetic model", "assay_type": "functional"}, "[11]": {"test": "Tmax in patient with bacterial infection at 1 gm[…], sc administered at 30 mins regimen for 24 hrs by LC/MS/MS analysis", "assay_type": "ADME, organism-based", "conditions": "human, in vivo", "summary_of_the_method": "as §1"}, "Homo sapiens": {"tested_on": "Homo sapiens", "test": "Ratio of AUC (0 to 24 hrs) in sc dosed patient with bacterial infection to AUC (0 to 24 hrs) in iv dosed patient with bacterial infection", "assay_type": "ADME, organism-based", "conditions": "in vivo", "summary_of_the_method": "as §1"}, "[12]": {"test": "Half life in patient with bacterial infection at […], sc administered at 30 mins regimen for 24 hrs by LC/MS/MS analysis", "assay_type": "ADME, organism-based", "conditions": "human, in vivo", "summary_of_the_method": "as §1"}},
  "data": [
    {"molecule": "C[C@@H](O)[C@H]1C(=O)N2C(C(=O)O)=C(S[C@@H]3CN[C@H](C(=O)Nc4cccc(C(=O)O)c4)C3)[C@H](C)[C@H]12", "note": "[ERTAPENEM]", "values": [
      {"measurement": "Cmax", "setting": "[1]", "value": 43, "unit": "µg/mL"},
      {"measurement": "fT>MIC", "setting": "[2]", "value": 30, "unit": "%"},
      {"measurement": "fT>MIC", "setting": "[3]", "value": 30, "unit": "%"},
      {"measurement": "fT>MIC", "setting": "[4]", "value": 30, "unit": "%"},
      {"measurement": "Cmax", "setting": "[5]", "value": 115, "unit": "µg/mL"},
      {"measurement": "Vd", "setting": "[6]", "value": 16.1, "unit": "L"},
      {"measurement": "clearance", "setting": "[7]", "value": 63.3, "unit": "mL/min"},
      {"measurement": "Tmax", "setting": "[8]", "value": 0.5, "unit": "h"},
      {"measurement": "half-life", "setting": "[9]", "value": 3.9, "unit": "h"},
      {"measurement": "fT>MIC", "setting": "[10]", "value": 30, "unit": "%"},
      {"measurement": "Tmax", "setting": "[11]", "value": 2.7, "unit": "h"},
      {"measurement": "Ratio AUC", "setting": "Homo sapiens", "value": 0.99},
      {"measurement": "half-life", "setting": "[12]", "value": 5.4, "unit": "h"}
    ]}
  ]
}
